Experimental data: ChEMBL document CHEMBL4689842, “EUbOPEN Chemogenomics Library wave 1” (2021)
Several values for one entry are separate records, joined by “and”; a condition that tells them apart may be missing. Equal values may be shown once.

Key:
Assay type in all cases: toxicity, cell-based
Fibroblast [1] = assay: Multiplex assay against human fibroblast; details: 1 µM, compound concentration 1 uM
Outline: (§1)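 Per cents of healthy-nucleus cells form the tubulin, mitochondrial-mass and membrane-permeability phenotype values. Live cells were stained at seeding with Hoechst33342, BioTracker Green Microtubule Cytoskeleton Dye, MitoTracker Red and Annexin V Alexa Fluor 680. After compound addition they were imaged on a CQ1 microscope at 37°C and 5% CO2, and CellPathfinder machine-learning gating split them into Hoechst high-intensity objects or normal cells, normal cells into healthy, pyknosed or fragmented nuclei, and pyknosed cells into mitotic or apoptotic.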

HEK-293T [2] = assay: Multiplex assay against HEK293T; details: human, 1 µM, compound concentration 1 uM; outline: as §1;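 for Population Tubulin-Different-Phenotype (%): share of the cells with healthy nuclei that show this phenotype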
Fibroblast [3] = assay: Incucyte cell viability with human fibroblast; details: 10 µM, compound concentration 10 uM; note: filed as whole numbers so only -1 and 0 and 1 occur
U2OS [4] = assay: Incucyte cell viability with U2OS; details: human, 10 µM, compound concentration 10 uM; note: filed as whole numbers so only -1 and 0 and 1 occur
HEK-293T [5] = assay: Incucyte cell viability with HEK293T; details: human, 10 µM, compound concentration 10 uM; note: filed as whole numbers so only -1 and 0 and 1 occur
U2OS [6] = assay: Multiplex assay against U2OS; details: human, 1 µM, compound concentration 1 uM; outline: as §1
[7] = 0 h, replicate number 1, timepoint 0 hours
[8] = 6 h, replicate number 1, timepoint 6 hours
[9] = 12 h, replicate number 1, timepoint 12 hours
[10] = 18 h, replicate number 1, timepoint 18 hours
[11] = 24 h, replicate number 1, timepoint 24 hours
[12] = 0 h, replicate number 2, timepoint 0 hours

SMILES: CNC(=O)Nc1ccc2c(c1)CC[C@@]21OC(=O)N(CC(=O)N(Cc2ccc(F)cc2)[C@@H](C)C(F)(F)F)C1=O [A-485]
- Population Apoptotic (%) (Fibroblast [1]; 12 h, replicate 1): 50% and 76%
- Population Fragmented Nuclei (%) (Fibroblast [1]; 12 h, replicate 1): 17% and 24%
- Population Healthy Nuclei (%) (Fibroblast [1]; 12 h, replicate 1): 59% and 61%
- Population Hoechst High Intensity Objects (%) (Fibroblast [1]; 12 h, replicate 1): 8% and 9%
- Population Mitotic Cells (%) (Fibroblast [1]; 12 h, replicate 1): 50% and 23%
- Population Normal (%) (Fibroblast [1]; 12 h, replicate 1): 91% and 90%
- Population Pyknosed Nuclei (%) (Fibroblast [1]; 12 h, replicate 1): 23% and 13%
- Total Cell Count (Fibroblast [1]; 12 h, replicate 1): 243 and 214
- Population Fragmented Nuclei (%) (Fibroblast [1]; 12 h, replicate 2): 53% and 66%
- Population Healthy Nuclei (%) (Fibroblast [1]; 12 h, replicate 2): 39% and 24%
- Population Hoechst High Intensity Objects (%) (Fibroblast [1]; 12 h, replicate 2): 37% and 49%
- Population Membrane Permeable-Phenotype (%) (Fibroblast [1]; 12 h, replicate 2): 11% and 33%
- Population Mitochondria Different-Phenotype (%) (Fibroblast [1]; 12 h, replicate 2): 17% and 25%
- Population Normal (%) (Fibroblast [1]; 12 h, replicate 2): 62% and 50%
- Population Pyknosed Nuclei (%) (Fibroblast [1]; 12 h, replicate 2): 6% and 10%
- Population Tubulin-Different-Phenotype (%) (Fibroblast [1]; 12 h, replicate 2): 23% and 66%
- Total Cell Count (Fibroblast [1]; 12 h, replicate 2): 69 and 99
- Population Apoptotic (%) (Fibroblast [1]; 24 h, replicate 1): 73% and 48%
- Population Fragmented Nuclei (%) (Fibroblast [1]; 24 h, replicate 1): 17% and 22%
- Population Healthy Nuclei (%) (Fibroblast [1]; 24 h, replicate 1): 64% and 59%
- Population Hoechst High Intensity Objects (%) (Fibroblast [1]; 24 h, replicate 1): 9% and 11%
- Population Membrane Permeable-Phenotype (%) (Fibroblast [1]; 24 h, replicate 1): 17% and 11%
- Population Mitotic Cells (%) (Fibroblast [1]; 24 h, replicate 1): 26% and 51%
- Population Normal (%) (Fibroblast [1]; 24 h, replicate 1): 90% and 88%
- Population Pyknosed Nuclei (%) (Fibroblast [1]; 24 h, replicate 1): 17%
- Population Tubulin-Different-Phenotype (%) (Fibroblast [1]; 24 h, replicate 1): 9%
- Total Cell Count (Fibroblast [1]; 24 h, replicate 1): 251 and 207
- Population Apoptotic (%) (Fibroblast [1]; 24 h, replicate 2): 50%
- Population Fragmented Nuclei (%) (Fibroblast [1]; 24 h, replicate 2): 51% and 62%
- Population Healthy Nuclei (%) (Fibroblast [1]; 24 h, replicate 2): 37% and 29%
- Population Hoechst High Intensity Objects (%) (Fibroblast [1]; 24 h, replicate 2): 39% and 51%
- Population Mitochondria Different-Phenotype (%) (Fibroblast [1]; 24 h, replicate 2): 0% and 21%
- Population Mitotic Cells (%) (Fibroblast [1]; 24 h, replicate 2): 50%
- Population Normal (%) (Fibroblast [1]; 24 h, replicate 2): 60% and 48%
- Population Pyknosed Nuclei (%) (Fibroblast [1]; 24 h, replicate 2): 10% and 8%
- Population Tubulin-Different-Phenotype (%) (Fibroblast [1]; 24 h, replicate 2): 21% and 42%
- Total Cell Count (Fibroblast [1]; 24 h, replicate 2): 61 and 99
- Population Apoptotic (%) (HEK-293T [2]; 12 h, replicate 1): 15% and 30%
- Population Fragmented Nuclei (%) (HEK-293T [2]; 12 h, replicate 1): 18% and 22%
- Population Healthy Nuclei (%) (HEK-293T [2]; 12 h, replicate 1): 55% and 56%
- Population Hoechst High Intensity Objects (%) (HEK-293T [2]; 12 h, replicate 1): 16% and 23%
- Population Mitochondria Different-Phenotype (%) (HEK-293T [2]; 12 h, replicate 1): 8% and 7%
- Population Mitotic Cells (%) (HEK-293T [2]; 12 h, replicate 1): 84% and 69%
- Population Normal (%) (HEK-293T [2]; 12 h, replicate 1): 83% and 76%
- Population Pyknosed Nuclei (%) (HEK-293T [2]; 12 h, replicate 1): 26% and 20%
- Total Cell Count (HEK-293T [2]; 12 h, replicate 1): 630 and 586
- Population Apoptotic (%) (HEK-293T [2]; 12 h, replicate 2): 6% and 12%
- Population Fragmented Nuclei (%) (HEK-293T [2]; 12 h, replicate 2): 5% and 8%
- Population Healthy Nuclei (%) (HEK-293T [2]; 12 h, replicate 2): 85% and 87%
- Population Hoechst High Intensity Objects (%) (HEK-293T [2]; 12 h, replicate 2): 2%
- Population Mitochondria Different-Phenotype (%) (HEK-293T [2]; 12 h, replicate 2): 20% and 9%
- Population Mitotic Cells (%) (HEK-293T [2]; 12 h, replicate 2): 93% and 87%
- Population Normal (%) (HEK-293T [2]; 12 h, replicate 2): 97%
- Population Pyknosed Nuclei (%) (HEK-293T [2]; 12 h, replicate 2): 8% and 4%
- Total Cell Count (HEK-293T [2]; 12 h, replicate 2): 1495 and 1775
- Population Apoptotic (%) (HEK-293T [2]; 24 h, replicate 1): 21% and 25%
- Population Fragmented Nuclei (%) (HEK-293T [2]; 24 h, replicate 1): 18%
- Population Healthy Nuclei (%) (HEK-293T [2]; 24 h, replicate 1): 62% and 73%
- Population Hoechst High Intensity Objects (%) (HEK-293T [2]; 24 h, replicate 1): 11% and 16%
- Population Membrane Permeable-Phenotype (%) (HEK-293T [2]; 24 h, replicate 1): 14% and 9%
- Population Mitochondria Different-Phenotype (%) (HEK-293T [2]; 24 h, replicate 1): 15% and 6%
- Population Mitotic Cells (%) (HEK-293T [2]; 24 h, replicate 1): 78% and 74%
- Population Normal (%) (HEK-293T [2]; 24 h, replicate 1): 88% and 83%
- Population Pyknosed Nuclei (%) (HEK-293T [2]; 24 h, replicate 1): 18% and 8%
- Population Tubulin-Different-Phenotype (%) (HEK-293T [2]; 24 h, replicate 1): 74%
- Total Cell Count (HEK-293T [2]; 24 h, replicate 1): 539 and 610
- Population Apoptotic (%) (HEK-293T [2]; 24 h, replicate 2): 10% and 4%
- Population Fragmented Nuclei (%) (HEK-293T [2]; 24 h, replicate 2): 14% and 24%
- Population Healthy Nuclei (%) (HEK-293T [2]; 24 h, replicate 2): 81% and 72%
- Population Hoechst High Intensity Objects (%) (HEK-293T [2]; 24 h, replicate 2): 5% and 3%
- Population Membrane Permeable-Phenotype (%) (HEK-293T [2]; 24 h, replicate 2): 16% and 10%
- Population Mitotic Cells (%) (HEK-293T [2]; 24 h, replicate 2): 89% and 95%
- Population Normal (%) (HEK-293T [2]; 24 h, replicate 2): 94% and 96%
- Population Pyknosed Nuclei (%) (HEK-293T [2]; 24 h, replicate 2): 4% and 2%
- Total Cell Count (HEK-293T [2]; 24 h, replicate 2): 1741 and 2832
- Growth Rate (Fibroblast [3]; [7]): 0
- Growth Rate (Fibroblast [3]; [8]): 0
- Growth Rate (Fibroblast [3]; [9]): 0
- Growth Rate (Fibroblast [3]; 12 h, replicate number 2, timepoint 12 hours): 1
- Growth Rate (Fibroblast [3]; [10]): 0
- Growth Rate (Fibroblast [3]; [11]): 1
- Growth Rate (Fibroblast [3]; 24 h, replicate number 2, timepoint 24 hours): 0
- Growth Rate (U2OS [4]; [7]): 1
- Growth Rate (U2OS [4]; [12]): 0
- Growth Rate (U2OS [4]; [8]): 0
- Growth Rate (U2OS [4]; [9]): 1
- Growth Rate (U2OS [4]; [10]): 1
- Growth Rate (U2OS [4]; [11]): 1
- Growth Rate (HEK-293T [5]; [7]): 0
- Growth Rate (HEK-293T [5]; [12]): 1
- Growth Rate (HEK-293T [5]; [8]): 0
- Growth Rate (HEK-293T [5]; [9]): 0
- Growth Rate (HEK-293T [5]; [10]): 0
- Growth Rate (HEK-293T [5]; [11]): 0
- Population Apoptotic (%) (U2OS [6]; 12 h, replicate 1): 30% and 62%
- Population Fragmented Nuclei (%) (U2OS [6]; 12 h, replicate 1): 2% and 8%
- Population Healthy Nuclei (%) (U2OS [6]; 12 h, replicate 1): 91% and 85%
- Population Hoechst High Intensity Objects (%) (U2OS [6]; 12 h, replicate 1): 4%
- Population Mitochondria Different-Phenotype (%) (U2OS [6]; 12 h, replicate 1): 14% and 16%
- Population Mitotic Cells (%) (U2OS [6]; 12 h, replicate 1): 70% and 37%
- Population Normal (%) (U2OS [6]; 12 h, replicate 1): 95%
- Population Pyknosed Nuclei (%) (U2OS [6]; 12 h, replicate 1): 5% and 6%
- Population Tubulin-Different-Phenotype (%) (U2OS [6]; 12 h, replicate 1): 58% and 20%
- Total Cell Count (U2OS [6]; 12 h, replicate 1): 185 and 139
- Population Apoptotic (%) (U2OS [6]; 12 h, replicate 2): 20% and 0%
- Population Fragmented Nuclei (%) (U2OS [6]; 12 h, replicate 2): 10% and 7%
- Population Healthy Nuclei (%) (U2OS [6]; 12 h, replicate 2): 76% and 88%
- Population Hoechst High Intensity Objects (%) (U2OS [6]; 12 h, replicate 2): 6% and 8%
- Population Mitochondria Different-Phenotype (%) (U2OS [6]; 12 h, replicate 2): 23% and 22%
- Population Mitotic Cells (%) (U2OS [6]; 12 h, replicate 2): 80% and 100%
- Population Normal (%) (U2OS [6]; 12 h, replicate 2): 93% and 91%
- Population Pyknosed Nuclei (%) (U2OS [6]; 12 h, replicate 2): 12% and 4%
- Total Cell Count (U2OS [6]; 12 h, replicate 2): 82 and 103
- Population Fragmented Nuclei (%) (U2OS [6]; 24 h, replicate 1): 5% and 4%
- Population Healthy Nuclei (%) (U2OS [6]; 24 h, replicate 1): 88% and 90%
- Population Hoechst High Intensity Objects (%) (U2OS [6]; 24 h, replicate 1): 0% and 2%
- Population Membrane Permeable-Phenotype (%) (U2OS [6]; 24 h, replicate 1): 24% and 13%
- Population Mitochondria Different-Phenotype (%) (U2OS [6]; 24 h, replicate 1): 10% and 11%
- Population Mitotic Cells (%) (U2OS [6]; 24 h, replicate 1): 93% and 66%
- Population Normal (%) (U2OS [6]; 24 h, replicate 1): 99% and 97%
- Population Pyknosed Nuclei (%) (U2OS [6]; 24 h, replicate 1): 6% and 4%
- Population Tubulin-Different-Phenotype (%) (U2OS [6]; 24 h, replicate 1): 22% and 28%
- Total Cell Count (U2OS [6]; 24 h, replicate 1): 230 and 188
- Population Apoptotic (%) (U2OS [6]; 24 h, replicate 2): 35% and 66%
- Population Fragmented Nuclei (%) (U2OS [6]; 24 h, replicate 2): 9% and 3%
- Population Healthy Nuclei (%) (U2OS [6]; 24 h, replicate 2): 77% and 94%
- Population Hoechst High Intensity Objects (%) (U2OS [6]; 24 h, replicate 2): 6% and 11%
- Population Membrane Permeable-Phenotype (%) (U2OS [6]; 24 h, replicate 2): 14% and 11%
- Population Mitochondria Different-Phenotype (%) (U2OS [6]; 24 h, replicate 2): 19% and 18%
- Population Mitotic Cells (%) (U2OS [6]; 24 h, replicate 2): 64% and 33%
- Population Normal (%) (U2OS [6]; 24 h, replicate 2): 93% and 88%
- Population Tubulin-Different-Phenotype (%) (U2OS [6]; 24 h, replicate 2): 13% and 11%
- Total Cell Count (U2OS [6]; 24 h, replicate 2): 114 and 147
